The source of these data is ChEMBL document CHEMBL3414433, “Discovery and profiling of a selective and efficacious Syk inhibitor” (J Med Chem, 2015).

Data set [1] can be described thus: Cytotoxicity against C57BL/6 mouse bone marrow cells assessed as growth inhibition preincubated for 4 days followed by [3H]-thymidine addition measured after 5 hrs by betaplate counting analysis. It counts as cell-based, Bone marrow cell.
In data set [2] the target is T1, Tyrosine-protein kinase SYK (Homo sapiens, UniProt P43405). The data set can be described thus: Inhibition of Syk in anti-igM stimulated human Ramos B cells assessed as phospho-BLNK level preincubated for 30 mins followed by anti-IgM stimulation measured after 15 mins by flow cytometric analysis. It counts as cell-based.
In data set [3] the target is Voltage-gated inwardly rectifying potassium channel KCNH2 (Homo sapiens, UniProt Q12809). The data set can be described thus: Inhibition of human ERG expressed in CHO cells by automated Qpatch clamp assay. The class given is cell-based. (In general: Patch clamp records ionic current or voltage across a cell membrane.)
Data set [4] deals with T1, Tyrosine-protein kinase SYK.
Data set [5] has the same target. The experiment in a line: Inhibition of Syk in anti-CD32 stimulated CD14+ human monocytes assessed as phospho-SLP76 level preincubated for 30 mins followed by anti-CD32 stimulation measured after 5 mins by flow cytometric analysis. In general terms: Flow cytometry measures light scatter and fluorescence of single cells or particles in a stream.
Data set [6] is described as follows: Volume of distribution at steady state in Sprague-Dawley rat at 1 mg/kg, iv and 3 mg/kg, po administered as cassette dosing. It counts as ADME, organism-based. The conditions noted are these: in vivo, read-out: Vdss. The essentials:
(§1)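 Rats were dosed i.v. at 1 mg/kg in NMP/PEG200 (3:7) and p.o. at 3 mg/kg in CMC/water/Tween (0.5:99:0.5). PK parameters were derived from blood concentration–time curves for both routes.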

A short description of data set [7]: Clearance in Sprague-Dawley rat at 1 mg/kg, iv and 3 mg/kg, po administered as cassette dosing. The note with it: in vivo. The class given is ADME, organism-based. The gist of the method:
(§2)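 Rat PK: i.v. 1 mg/kg in NMP/PEG200 (3:7); p.o. 3 mg/kg in CMC/water/Tween (0.5:99:0.5). Exposure values dose normalized.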

The nature of data set [8]: Mean residence time in Sprague-Dawley rat at 1 mg/kg, iv and 3 mg/kg, po administered as cassette dosing. It counts as ADME, organism-based. The note with it: in vivo. The essentials:
as §1

For data set [9], the system named is Rattus norvegicus. The data set can be described thus: Dose normalized AUC in Sprague-Dawley rat at 3 mg/kg, po administered as cassette dosing. It counts as ADME, organism-based. The note with it: in vivo. Further details: dose 3 mg/kg, route oral. The gist of the method: as §2
A short description of data set [10]: Oral bioavailability in Sprague-Dawley rat at 3 mg/kg administered as cassette dosing. The class given is ADME, organism-based. The conditions noted are these: in vivo. The gist of the method:
as §1

For data set [11], the system named is Rattus norvegicus. The data set can be described thus: Dose normalized Cmax in Sprague-Dawley rat at 1 mg/kg, iv and 3 mg/kg, po administered as cassette dosing. It counts as ADME, organism-based. The note with it: in vivo. The essentials: as §2
Data set [12] deals with Rattus norvegicus. The experiment in a line: Dose normalized AUC in Sprague-Dawley rat at 1 mg/kg, iv administered as cassette dosing. Further details: dose 1 mg/kg, route intravenous. The conditions noted are these: in vivo. It counts as ADME, organism-based. The essentials:
as §2

Data set [13] in a line: Metabolic stability in monkey liver assessed as formation of 2-(7-(3-((1R,2S)-2-aminocyclohexylamino)-6-carbamoyl-1,2,4-triazin-5-ylamino)-3-oxo-3H-indol-2-ylamino)-3-mercaptopropanoic acid at 10 to 20 uM after 8 to 18 hrs. It counts as ADME, tissue-based, Macaca mulatta. The note with it: rhesus monkey. The gist of the method: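 Freshly excised monkey liver was cut into 230 μm slices from 8 mm cores. Four slices per vessel were preincubated 1 h at 37 °C in Williams medium E with 10% FBS, glucose, insulin, hydrocortisone, methionine, gentamycin and amphotericin B, under 75% O2/5% CO2/20% N2 with rotation. Compound was added at 10 or 20 μM (from 2 mM DMSO stock) for 8 or 18 h, then quenched with cold acetonitrile.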

Data set [14] concerns the target T2, hERG (KCNH2) (Homo sapiens, UniProt Q12809). The data set can be described thus: Inhibition of human ERG at 3 uM by manual patch clamp assay relative to control.
Data set [15] addresses T2, hERG (KCNH2). The experiment in a line: Inhibition of human ERG at 10 uM by manual patch clamp assay relative to control.
The subject of data set [16] is Hepatocyte. The experiment in a line: Metabolic stability in rat hepatocytes assessed as compound remaining. It counts as ADME, cell-based.
The nature of data set [17]: Metabolic stability in monkey hepatocytes assessed as compound remaining. It counts as ADME, cell-based, Macaca mulatta, Hepatocyte. The conditions noted are these: rhesus monkey.
The nature of data set [18]: Metabolic stability in dog hepatocytes assessed as compound remaining. The class given is ADME, cell-based, Canis lupus familiaris, Hepatocyte.
For data set [19], the system named is Hepatocyte. The data set can be described thus: Metabolic stability in human hepatocytes assessed as compound remaining. It counts as ADME, cell-based.
[20] abbreviates: Mus musculus, C57BL/6, Bone marrow cell.

Sequence of Voltage-gated inwardly rectifying potassium channel KCNH2 (Q12809 whole entry): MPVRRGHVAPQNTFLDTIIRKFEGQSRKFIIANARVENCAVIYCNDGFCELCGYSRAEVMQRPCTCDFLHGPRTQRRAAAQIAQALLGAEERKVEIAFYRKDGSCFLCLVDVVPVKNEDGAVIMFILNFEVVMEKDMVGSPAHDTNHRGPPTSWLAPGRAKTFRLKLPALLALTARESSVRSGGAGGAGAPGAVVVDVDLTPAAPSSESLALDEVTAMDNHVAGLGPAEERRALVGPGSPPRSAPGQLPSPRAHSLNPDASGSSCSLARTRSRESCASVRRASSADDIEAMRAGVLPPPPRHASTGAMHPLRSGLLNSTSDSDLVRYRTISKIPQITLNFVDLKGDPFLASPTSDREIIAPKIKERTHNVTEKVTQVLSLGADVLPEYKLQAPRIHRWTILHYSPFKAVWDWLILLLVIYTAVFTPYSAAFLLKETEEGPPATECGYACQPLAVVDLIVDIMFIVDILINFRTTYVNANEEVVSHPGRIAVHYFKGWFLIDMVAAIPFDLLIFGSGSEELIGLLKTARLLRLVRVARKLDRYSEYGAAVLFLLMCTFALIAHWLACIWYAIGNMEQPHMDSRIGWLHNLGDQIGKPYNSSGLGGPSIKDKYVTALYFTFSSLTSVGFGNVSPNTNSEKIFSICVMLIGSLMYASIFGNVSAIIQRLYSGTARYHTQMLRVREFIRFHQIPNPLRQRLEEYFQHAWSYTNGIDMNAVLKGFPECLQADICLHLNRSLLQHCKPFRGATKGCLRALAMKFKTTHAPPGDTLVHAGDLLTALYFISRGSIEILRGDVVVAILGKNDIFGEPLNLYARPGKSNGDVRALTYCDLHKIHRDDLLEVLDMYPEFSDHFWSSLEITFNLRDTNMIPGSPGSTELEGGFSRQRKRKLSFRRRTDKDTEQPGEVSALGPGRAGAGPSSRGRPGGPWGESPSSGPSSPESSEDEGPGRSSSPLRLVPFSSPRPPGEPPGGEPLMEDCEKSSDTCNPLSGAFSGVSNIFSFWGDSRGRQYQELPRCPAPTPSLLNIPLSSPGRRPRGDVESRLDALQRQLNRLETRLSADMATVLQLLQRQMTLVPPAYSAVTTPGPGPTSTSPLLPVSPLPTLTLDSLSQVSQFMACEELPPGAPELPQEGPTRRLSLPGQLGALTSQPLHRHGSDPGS
T2 sequence (Q12809 whole entry): as above

For orientation: IC50 means the concentration that gives 50% inhibition. Regarding `NC(=O)c1ncc(N[C@@H]2CCCC[C@@H]2N)nc1Nc1cccc(-n2nccn2)c1`, the IC50 in data set [1] (setting [20]) stood at 2110 nM; in data set [2], 69 nM; in data set [3] it was 10000 nM; in [4] it was 1 nM; in [5] it was 1790 nM.
On to `N[C@H]1CCCC[C@H]1Nc1cc2nc[nH]c(=O)c2c(Nc2cccc(-n3nccn3)c2)n1`, for which the half-maximal inhibitory concentration (IC50) in data set [1] (setting [20]) amounted to 249 nM.
With `NC(=O)c1cnc(N[C@@H]2CCCC[C@@H]2N)nc1Nc1cccc(-n2nccn2)c1`, the IC50 in data set [1] (setting [20]) amounted to 5850 nM.
What is called MRT is a mean duration of stay, worked out from the concentration-time curve. Broadly, the bioavailability is dose-corrected exposure relative to a reference, in per cent. Regarding `NC(=O)c1nnc(N[C@@H]2CCCC[C@@H]2N)nc1Nc1cccc2[nH]ccc12`, the IC50 in [1] (setting [20]) came out at 5270 nM; in data set [2], 14 nM; in [3], 3700 nM; in data set [5], 177 nM. Further, the Vd in data set [6] is 10.3 L/kg. In addition, the clearance in data set [7] worked out at 83 mL/min/kg. The compound also came in with an MRT in data set [8] of 2.1 h. In addition, the AUC/dose in the data set on Rattus norvegicus [9] worked out at 19 nM·h; with Rattus norvegicus [12], 522 nM·h. Besides, the bioavailability in data set [10] came to 4%. The compound further came in with a Cmax/dose in the data set with Rattus norvegicus [11] of 4 nM.
As for `NC(=O)c1nnc(N[C@@H]2CCCC[C@@H]2N)nc1Nc1cccc2c1N=C(NC(CS)C(=O)O)C2=O` (stereo partly drawn), in data set [13], the Drug metabolism is 0.9 µg.
In the case of `NC(=O)c1ccc(N[C@@H]2CCCC[C@@H]2N)nc1Nc1cccc2cc[nH]c12`, the IC50 in data set [1] (setting [20]) is more than 10000 nM; in data set [2], 438 nM; in data set [3] it was more than 30000 nM; in data set [4] it was 165 nM.
As for `NC(=O)c1ccc(N[C@@H]2CCCC[C@@H]2N)nc1Nc1cccc(-n2nccn2)c1`, the IC50 was found to be 2600 nM in data set [1] (setting [20]), 445 nM in [2] and 19 nM in data set [4].
With `c1cn2cc(-c3ccc4cn[nH]c4c3)nc(Nc3ccc(N4CCOCC4)cc3)c2n1` [ENTOSPLETINIB], in data set [1] (bone marrow cell), the IC50 came to 582 nM.
As a reminder, the inhibition is the relative decrease from the control value, in per cent. In the case of `NC(=O)c1ncc(N[C@@H]2CCCC[C@@H]2N)nc1Nc1cccc2cc[nH]c12`, the IC50 turned out to be 5270 nM in [1] (setting [20]); 30 nM in [2]; 8100 nM in data set [3]; 5 nM in [4]; 302 nM in data set [5]. Further, the Vd in data set [6] amounted to 12.3 L/kg. The compound further registered a clearance in data set [7] of 28 mL/min/kg. Also, the MRT in data set [8] is 7.2 h. The AUC/dose is 1523 nM·h with Rattus norvegicus [9] and 1610 nM·h in the data set on Rattus norvegicus [12]. The compound also yielded a bioavailability in data set [10] of 95%. The same compound came in with an inhibition at 3 µM against hERG (KCNH2) [14] of 13%. This compound also gave a Cmax/dose with Rattus norvegicus [11] of 108 nM. Besides, testing at 10 µM at hERG (KCNH2) [15] gave an inhibition of 50%.
For `N[C@H]1COCC[C@H]1Nc1cc2cc[nH]c(=O)c2c(Nc2cccc3cc[nH]c23)n1`, in data set [1] (setting [20]), the IC50 is 3520 nM.
For `NC(=O)c1cnc(N[C@@H]2CCCC[C@@H]2N)nc1Nc1cccc2cc[nH]c12`, the IC50 in data set [1] (setting [20]) is more than 10000 nM; in data set [2], 170 nM; in [3], more than 30000 nM; in [4] it was 94 nM; in data set [5], 782 nM.
On to `NC(=O)c1cnc(N[C@@H]2CCCC[C@@H]2NC(=O)OCc2ccccc2)nc1Nc1cccc2cc[nH]c12`, for which the Stability with Hepatocyte [16] came to 2.6%; in data set [17], 13%; in data set [18], 8.4%; in the data set with Hepatocyte [19] it was 2.1%.
For `NC(=O)c1nnc(N[C@@H]2CCCC[C@@H]2N)nc1Nc1cccc(-n2nccn2)c1`, the half-maximal inhibitory concentration (IC50) stood at 811 nM in data set [1] (setting [20]) and 3700 nM in data set [3].
